# How the values were obtained:
# [1] = tested on: Mycobacterium tuberculosis; experiment: Antitubercular activity against Mycobacterium tuberculosis H37Rv infected in po dosed BALB/c mouse assessed as reduction in log10 CFU count by single dose study; type: functional, organism-based
# Mus musculus = experiment: Toxicity in BALB/c mouse assessed as adverse effect up to 1456 mg/kg, po administered as single dose; type: organism-based; set-up: route oral; conditions: in vivo
# Summary of the method: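 Uninfected 6-week female BALB/c mice received single oral gavage doses of 3–1,458 mg/kg as a cyclodextrin-micelle suspension. Three mice per time point were bled by cardiac puncture under isoflurane at 0.5–120 h. Serum levels were measured by validated HPLC-UV (standards 0.20–50 µg/ml).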
# [2] = tested on: Mycobacterium tuberculosis; experiment: fT>MIC for >= 1 log reduction in CFU count in Mycobacterium tuberculosis H37Rv in using simulated dose of at 100 mg assessed as time during compound concentration exceeds MIC of 0.03125 ug/ml assuming 5% unbound compound concentration by one compartment human pharmacokinetic model; type: functional
# Summary of the method: (§1)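 A one-compartment PK model was fitted to human data to get median parameters. It simulated steady-state total and free concentrations for 100, 200 or 400 mg once daily, assuming 5, 7, 10 or 15% unbound drug. Free T>MIC was computed against MICs of 0.03125–0.25 µg/ml and compared with the mouse-derived T>MIC target for 1-log10 kill.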
# [3] = tested on: Mycobacterium tuberculosis; experiment: fT>MIC for >= 1 log reduction in CFU count in Mycobacterium tuberculosis H37Rv in using simulated dose of at 200 mg assessed as time during compound concentration exceeds MIC of 0.03125 ug/ml assuming 5% unbound compound concentration by one compartment human pharmacokinetic model; type: functional; summary of the method: as §1
# [4] = tested on: Mycobacterium tuberculosis; experiment: fT>MIC for >= 1 log reduction in CFU count in Mycobacterium tuberculosis H37Rv in using simulated dose of at 200 mg assessed as time during compound concentration exceeds MIC of 0.03125 ug/ml assuming 7% unbound compound concentration by one compartment human pharmacokinetic model; type: functional; summary of the method: as §1
# [5] = tested on: Mycobacterium tuberculosis; experiment: fT>MIC for >= 1 log reduction in CFU count in Mycobacterium tuberculosis H37Rv in using simulated dose of at 400 mg assessed as time during compound concentration exceeds MIC of 0.03125 ug/ml assuming 7% unbound compound concentration by one compartment human pharmacokinetic model; type: functional; summary of the method: as §1
# [6] = tested on: Mycobacterium tuberculosis; experiment: fT>MIC for >= 1 log reduction in CFU count in Mycobacterium tuberculosis H37Rv in using simulated dose of at 100 mg assessed as time during compound concentration exceeds MIC of 0.06250 ug/ml assuming 7% unbound compound concentration by one compartment human pharmacokinetic model; type: functional; summary of the method: as §1
# [7] = tested on: Mycobacterium tuberculosis; experiment: fT>MIC for >= 1 log reduction in CFU count in Mycobacterium tuberculosis H37Rv in using simulated dose of at 200 mg assessed as time during compound concentration exceeds MIC of 0.06250 ug/ml assuming 10% unbound compound concentration by one compartment human pharmacokinetic model; type: functional; summary of the method: as §1
# [8] = tested on: Mycobacterium tuberculosis; experiment: fT>MIC for >= 1 log reduction in CFU count in Mycobacterium tuberculosis H37Rv in using simulated dose of at 400 mg assessed as time during compound concentration exceeds MIC of 0.06250 ug/ml assuming 10% unbound compound concentration by one compartment human pharmacokinetic model; type: functional; summary of the method: as §1
# [9] = tested on: Mycobacterium tuberculosis; experiment: fT>MIC for >= 1 log reduction in CFU count in Mycobacterium tuberculosis H37Rv in using simulated dose of at 200 mg assessed as time during compound concentration exceeds MIC of 0.12500 ug/ml assuming 5% unbound compound concentration by one compartment human pharmacokinetic model; type: functional; summary of the method: as §1
# [10] = tested on: Mycobacterium tuberculosis; experiment: fT>MIC for >= 1 log reduction in CFU count in Mycobacterium tuberculosis H37Rv in using simulated dose of at 400 mg assessed as time during compound concentration exceeds MIC of 0.12500 ug/ml assuming 5% unbound compound concentration by one compartment human pharmacokinetic model; type: functional
# Summary of the method: (§2)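 Human steady-state simulation: one-compartment PK model fitted to patient data, chosen by AIC. Median PK parameters used to simulate total and free concentrations, assuming 5, 7, 10 or 15% unbound, for 100, 200 and 400 mg once daily. Free levels compared with MICs of 0.03125 to 0.25 µg/ml to give %T>MIC; T>MIC is the cumulative percentage of the dosing interval above MIC.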
# [11] = tested on: Mycobacterium tuberculosis; experiment: fT>MIC for >= 1 log reduction in CFU count in Mycobacterium tuberculosis H37Rv in using simulated dose of at 400 mg assessed as time during compound concentration exceeds MIC of 0.12500 ug/ml assuming 7% unbound compound concentration by one compartment human pharmacokinetic model; type: functional; summary of the method: as §2
# [12] = tested on: Mycobacterium tuberculosis; experiment: fT>MIC for >= 1 log reduction in CFU count in Mycobacterium tuberculosis H37Rv in using simulated dose of at 200 mg assessed as time during compound concentration exceeds MIC of 0.12500 ug/ml assuming 10% unbound compound concentration by one compartment human pharmacokinetic model; type: functional; summary of the method: as §1
# [13] = tested on: Mycobacterium tuberculosis; experiment: fT>MIC for >= 1 log reduction in CFU count in Mycobacterium tuberculosis H37Rv in using simulated dose of at 400 mg assessed as time during compound concentration exceeds MIC of 0.12500 ug/ml assuming 10% unbound compound concentration by one compartment human pharmacokinetic model; type: functional; summary of the method: as §2
# [14] = tested on: Mycobacterium tuberculosis; experiment: fT>MIC for >= 1 log reduction in CFU count in Mycobacterium tuberculosis H37Rv in using simulated dose of at 100 mg assessed as time during compound concentration exceeds MIC of 0.25000 ug/ml assuming 5% unbound compound concentration by one compartment human pharmacokinetic model; type: functional; summary of the method: as §1
# [15] = tested on: Mycobacterium tuberculosis; experiment: fT>MIC for >= 1 log reduction in CFU count in Mycobacterium tuberculosis H37Rv in using simulated dose of at 200 mg assessed as time during compound concentration exceeds MIC of 0.25000 ug/ml assuming 5% unbound compound concentration by one compartment human pharmacokinetic model; type: functional; summary of the method: as §1
# [16] = tested on: Mycobacterium tuberculosis; experiment: fT>MIC for >= 1 log reduction in CFU count in Mycobacterium tuberculosis H37Rv in using simulated dose of at 400 mg assessed as time during compound concentration exceeds MIC of 0.25000 ug/ml assuming 7% unbound compound concentration by one compartment human pharmacokinetic model; type: functional; summary of the method: as §2
# [17] = tested on: Mycobacterium tuberculosis; experiment: fT>MIC for >= 1 log reduction in CFU count in Mycobacterium tuberculosis H37Rv in using simulated dose of at 400 mg assessed as time during compound concentration exceeds MIC of 0.25000 ug/ml assuming 10% unbound compound concentration by one compartment human pharmacokinetic model; type: functional; summary of the method: as §2
# [18] = tested on: Mycobacterium tuberculosis; experiment: Antimicrobial activity against Mycobacterium tuberculosis H37Rv infected in single po dosed BALB/c mouse assessed as reduction in lung CFU count; type: functional
# [19] = Cmax in mouse at 100 or 50 mg/kg, po administered as single dose; type: ADME, organism-based; set-up: dose 50 mg/kg, route oral; conditions: in vivo
smiles,measurement,setting,value
O=[N+]([O-])c1cn2c(n1)OC[C@@H](OCc1ccc(OC(F)(F)F)cc1)C2 [PRETOMANID],Activity,[1],Dose-dependent effect
same,Activity,Mus musculus,Non-toxic
same,fT>MIC,[2],46%
same,fT>MIC,[3],100%
same,fT>MIC,[4],100%
same,fT>MIC,[5],100%
same,fT>MIC,[6],0%
same,fT>MIC,[7],100%
same,fT>MIC,[8],100%
same,fT>MIC,[9],0%
same,fT>MIC,[10],46%
same,fT>MIC,[11],67%
same,fT>MIC,[12],46%
same,fT>MIC,[13],100%
same,fT>MIC,[14],0%
same,fT>MIC,[15],0%
same,fT>MIC,[16],4%
same,fT>MIC,[17],46%
same,MBC,[18],100 mg/kg
same,Cmax,[19],3800 ng/mL

# Source: ChEMBL document CHEMBL1687823, “PA-824 exhibits time-dependent activity in a murine model of tuberculosis” (Antimicrob Agents Chemother, 2011)
